The source made the active and inactive calls. The calls are words filed in the database; no cut-off is given here.
How the values were obtained:
Type in all cases: cell-based
[1] = target: T1, GABA-A receptor; alpha-1/beta-2/gamma-2 (Homo sapiens) (UniProt P14867+P47870+P18507); assay: Allosteric modulation of GABAAalpha1beta2gamma2s receptor (unknown origin) expressed in Xenopus laevis oocytes assessed as potentiation of GABA-induced chloride current by two-microelectrode voltage-clamp method relative to GABA
Summary of the method: (§1)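 Stage V–VI Xenopus laevis oocytes, defolliculated with 2 mg/mL collagenase, were injected with subunit cRNAs (approx. 300–3000 pg/nL/subunit) and stored at +18 °C in modified ND96 (pH 7.4). Chloride currents were recorded by two-microelectrode voltage clamp at +21 °C, holding potential −70 mV. Washout was 1.5 min at low compound concentrations and 30 min at high ones. Curves were fitted to a Hill equation. Values are mean ± SE from at least 3 oocytes and 2 batches.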

[2] = target: T2, GABA-A receptor; alpha-1/beta-2/gamma-2 (Homo sapiens, UniProt P14867+P18507+P47870); assay: Allosteric modulation of GABAAalpha1beta2gamma2s receptor (unknown origin) expressed in Xenopus laevis oocytes assessed as potentiation of GABA-induced chloride current by two-microelectrode voltage-clamp method; summary of the method: as §1
T2 sequence (P14867 whole entry): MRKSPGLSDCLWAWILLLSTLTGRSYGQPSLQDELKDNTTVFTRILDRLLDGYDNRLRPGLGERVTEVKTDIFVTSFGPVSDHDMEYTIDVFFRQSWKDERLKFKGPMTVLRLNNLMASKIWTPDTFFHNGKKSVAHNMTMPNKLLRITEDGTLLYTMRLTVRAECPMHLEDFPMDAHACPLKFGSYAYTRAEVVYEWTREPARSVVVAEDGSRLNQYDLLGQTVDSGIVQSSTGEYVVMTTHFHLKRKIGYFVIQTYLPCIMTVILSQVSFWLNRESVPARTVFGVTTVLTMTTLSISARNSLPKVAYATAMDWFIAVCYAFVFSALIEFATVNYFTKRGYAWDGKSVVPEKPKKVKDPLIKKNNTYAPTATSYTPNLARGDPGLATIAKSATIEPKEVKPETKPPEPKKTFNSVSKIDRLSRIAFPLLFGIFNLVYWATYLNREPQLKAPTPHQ
T2 sequence (P47870 whole entry): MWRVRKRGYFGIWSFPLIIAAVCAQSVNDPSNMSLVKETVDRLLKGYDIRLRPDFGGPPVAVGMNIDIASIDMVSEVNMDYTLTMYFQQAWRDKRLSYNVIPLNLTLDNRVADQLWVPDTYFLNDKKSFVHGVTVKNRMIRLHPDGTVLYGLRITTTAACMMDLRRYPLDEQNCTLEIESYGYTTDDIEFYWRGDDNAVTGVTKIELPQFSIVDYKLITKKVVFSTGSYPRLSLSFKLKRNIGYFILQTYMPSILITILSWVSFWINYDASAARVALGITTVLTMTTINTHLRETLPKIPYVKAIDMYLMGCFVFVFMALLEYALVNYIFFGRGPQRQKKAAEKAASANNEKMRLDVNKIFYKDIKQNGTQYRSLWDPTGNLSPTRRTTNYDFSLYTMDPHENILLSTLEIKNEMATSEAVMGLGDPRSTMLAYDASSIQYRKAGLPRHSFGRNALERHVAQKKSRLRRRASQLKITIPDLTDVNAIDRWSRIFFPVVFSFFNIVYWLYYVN
T2 sequence (P18507 whole entry): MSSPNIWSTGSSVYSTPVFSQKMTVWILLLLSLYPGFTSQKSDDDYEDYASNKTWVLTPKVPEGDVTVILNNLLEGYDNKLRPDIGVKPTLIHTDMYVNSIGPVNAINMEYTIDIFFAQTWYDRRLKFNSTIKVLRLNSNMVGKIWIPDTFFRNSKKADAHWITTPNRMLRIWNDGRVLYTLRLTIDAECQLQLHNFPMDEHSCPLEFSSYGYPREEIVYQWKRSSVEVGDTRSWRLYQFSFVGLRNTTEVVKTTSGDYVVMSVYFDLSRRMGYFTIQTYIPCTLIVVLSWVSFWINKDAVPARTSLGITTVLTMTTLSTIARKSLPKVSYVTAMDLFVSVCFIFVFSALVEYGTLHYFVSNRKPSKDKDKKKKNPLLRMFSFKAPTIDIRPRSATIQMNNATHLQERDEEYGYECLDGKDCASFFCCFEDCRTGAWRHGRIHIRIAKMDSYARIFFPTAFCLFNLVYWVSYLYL

[3] = target: T1, GABA-A receptor; alpha-1/beta-2/gamma-2 (Homo sapiens); assay: Partial agonist activity at GABAAalpha1beta2gamma2s receptor (unknown origin) expressed in Xenopus laevis oocytes assessed as induction of chloride current by two-microelectrode voltage-clamp method relative to GABA; summary of the method: as §1
[4] = target: T2, GABA-A receptor; alpha-1/beta-2/gamma-2; assay: Partial agonist activity at GABAAalpha1beta2gamma2s receptor (unknown origin) expressed in Xenopus laevis oocytes assessed as induction of chloride current by two-microelectrode voltage-clamp method
[5] = target: T1, GABA-A receptor; alpha-1/beta-2/gamma-2 (Homo sapiens); assay: Allosteric modulation of GABAAalpha1beta2gamma2s receptor (unknown origin) expressed in Xenopus laevis oocytes assessed as potentiation of GABA-induced chloride current at 100 uM by two-microelectrode voltage-clamp method
Summary of the method: (§2)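 Stage V–VI Xenopus oocytes were injected with 10–50 nL of DEPC-treated water carrying each GABAA subunit cRNA at about 300–3000 pg/nL/subunit. Oocytes were kept at +18 °C in modified ND96 (pH 7.4). Chloride currents were recorded by two-microelectrode voltage clamp at +21 °C, holding at −70 mV. Washout was lengthened at high drug concentrations. Values are mean SE from ≥3 oocytes and ≥2 batches.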

[6] = target: T1, GABA-A receptor; alpha-1/beta-2/gamma-2 (Homo sapiens); assay: Partial agonist activity at GABAAalpha1beta2gamma2s receptor (unknown origin) expressed in Xenopus laevis oocytes assessed as potentiation of GABA-induced chloride current at 100 uM by two-microelectrode voltage-clamp method; summary of the method: as §2

Row | Structure (SMILES) | Emax [1] | EC50 [2] | Activity [3] | Emax [3] | EC50 [4] | Activity [5] | Activity [6]
1 | C=CCc1ccc(OCC)c(-c2cc(N)c(O)c(CC=C)c2)c1 | 91% | 21.5 µM | inactive |  |  |  | 
2 | CCCc1cc(N)c(O)c(-c2ccc(OCC)c(CCC)c2)c1 | 93.7% | 14.4 µM |  | 29% | 33.2 µM | Active | Active
3 | CCCc1cc(NC(C)=O)c(O)c(-c2ccc(OCC)c(CCC)c2)c1 | 123% | 1.8 µM |  | 32% | 6.9 µM | Active | Active
4 | CCCc1ccc(OC)c(-c2cc(CCC)c(O)c(NC(C)=O)c2)c1 | 42.5% | 24.6 µM | inactive |  |  |  | 
5 | C=CCc1ccc(OC)c(-c2cc(N)c(O)c(CC=C)c2)c1 | 72% | 47.6 µM |  | 59% | 144 µM | Active | Active
6 | C=CCc1ccc(O)c(-c2ccc(O)c(CC=C)c2)c1 [HONOKIOL] |  |  |  | 78% | 76.2 µM |  | 
7 | CCCc1ccc(OC)c(-c2cc(N)c(O)c(CCC)c2)c1 | 108% | 15.8 µM |  | 52% | 62.2 µM | Active | Active
8 | CCCc1ccc(OCC)c(-c2cc(N)c(O)c(CCC)c2)c1 | 118% | 20.4 µM | inactive |  |  |  | 
9 | C=CCc1cc(NC(C)=O)c(O)c(-c2ccc(OC)c(CC=C)c2)c1 | 142% | 5.3 µM |  | 63% | 68.1 µM |  | 

Reference: ChEMBL document CHEMBL3616420, “Nitrogenated honokiol derivatives allosterically modulate GABAA receptors and act as strong partial agonists” (Bioorg Med Chem, 2015)
